This passage reports IC50 results from BindingDB's records for doi:10.1021/jm701107h (The Ohio State University, 2008).

The experiment concerns the target T1, Aromatase (Homo sapiens, UniProt P11511).
T1 sequence (P11511 whole entry): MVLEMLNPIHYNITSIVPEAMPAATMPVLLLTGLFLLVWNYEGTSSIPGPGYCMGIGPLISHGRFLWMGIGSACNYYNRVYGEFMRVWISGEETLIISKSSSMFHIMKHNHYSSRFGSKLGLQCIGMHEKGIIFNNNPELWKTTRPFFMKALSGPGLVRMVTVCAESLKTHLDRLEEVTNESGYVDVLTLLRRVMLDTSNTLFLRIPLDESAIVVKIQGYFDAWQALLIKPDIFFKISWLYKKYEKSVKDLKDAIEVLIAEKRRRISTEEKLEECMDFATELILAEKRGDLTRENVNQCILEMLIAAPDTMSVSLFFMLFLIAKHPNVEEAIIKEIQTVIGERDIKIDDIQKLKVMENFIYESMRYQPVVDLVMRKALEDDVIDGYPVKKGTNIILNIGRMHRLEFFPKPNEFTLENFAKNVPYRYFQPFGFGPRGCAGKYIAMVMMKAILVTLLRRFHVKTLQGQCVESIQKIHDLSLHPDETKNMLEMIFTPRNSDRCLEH
Description: Inhibition of aromatase in human SKBR3 cells by tritiated water release assay. The procedure, abridged:
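Subconfluent SK-BR-3 cells were switched to defined DMEM/F12 (human albumin, transferrin, insulin) and treated 24 h at five concentrations in triplicate (0.1% DMSO vehicle). They were then incubated 3 h with 100 nM [1β-3H]-androstenedione. TCA-precipitated medium was chloroform-extracted and charcoal-treated, and 3H2O counted as pmol/h/10^6 cells, normalized by DNA assay. IC50 was taken from sigmoidal dose–response fits.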

pIC50: −log10 of the molar value.

`COc1cc([N+](=O)[O-])ccc1NS(C)(=O)=O` [N-(2-methoxy-4-nitrophenyl)methanesulfonamide] had a pIC50 below 4.60. Then `COc1cc([N+](=O)[O-])ccc1N(C)S(C)(=O)=O` [N-methyl-N-(2-methoxy-4-nitrophenyl)methanesulfonamide], with below 4.60.

The pIC50 is the negative decadic logarithm of the IC50, by convention in mol/L. Higher therefore signals a small IC50.
